{"source": "ChEMBL document CHEMBL3352644", "about": "“Selenadiazole derivatives as potent thioredoxin reductase inhibitors that enhance the radiosensitivity of cancer cells” (Eur J Med Chem, 2014)", "key": {"Homo sapiens": {"species": "Homo sapiens", "test": "Binding affinity to PMB-AGUVGAGLIK TrxR model peptide (unknown origin) at peptide to compound molar ratio of 1:1 at 37 degC for 18 hrs by MALDI-TOF-MS/MS assay", "method_in_brief": "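Pre-reduced TrxR model peptide PMB-Ala-Gly-Sec-Val-Gly-Ala-Gly-Leu-Ile-Lys incubated with compound at 1:1 molar ratio, 37 °C, 18 h; adducts examined by MALDI-TOF MS, looking for compound-derived mass shifts and fragment peaks.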"}, "A-375 [1]": {"test_system": "A-375", "test": "Induction of apoptosis in human A375 cells assessed as caspase 8 activation at 2 ug/mL incubated for 6 hrs followed by irradiation with 8 Gy X-ray at 37 degC for 12 hrs by Western blotting method", "assay_type": "functional, cell-based", "method_in_brief": "(§1)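 A375 cells treated with 2 µg/ml alone or with 8 Gy X-ray (6 h pretreatment, then 12 h; 18 h total). RIPA lysates (50 µg protein) run on SDS-PAGE and immunoblotted for caspases and PARP cleavage. Reprobed for β-actin as loading control.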"}, "A-375 [2]": {"test_system": "A-375", "test": "Induction of cell cycle arrest in human A375 cells assessed as accumulation at G2/M phase at 4 ug/mL incubated for 18 hrs by propidium iodide staining based flow cytometry (reference value: 13.9%)", "assay_type": "functional", "method_in_brief": "(§2)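 A375 cells treated at 10 or 4 µg/ml for 6 h, given 0 or 8 Gy X-ray, then 12 h more. Trypsinized, washed in PBS, fixed overnight in ice-cold 75% ethanol at −20 °C. Stained with propidium iodide, 30 min at 37 °C in the dark; DNA content and sub-G1 population read by flow cytometry.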"}, "A-375 [3]": {"test_system": "A-375", "test": "Induction of apoptosis in human A375 cells assessed as caspase 9 activation at 2 ug/mL incubated for 6 hrs followed by irradiation with 8 Gy X-ray at 37 degC for 12 hrs by Western blotting method", "assay_type": "functional, cell-based", "method_in_brief": "as §1"}, "A-375 [4]": {"test_system": "A-375", "test": "Induction of cell morphological changes in human A375 cells incubated for 6 hrs followed by irradiation with 8 Gy X-ray at 37 degC for 12 hrs by microscopy", "assay_type": "functional, cell-based"}, "A-375 [5]": {"test_system": "A-375", "test": "Reduction in Trx expression in human A375 cells at 2 ug/mL after 18 hrs by Western blotting method", "assay_type": "functional, cell-based"}, "A-375 [6]": {"test_system": "A-375", "test": "Induction of apoptosis in human A375 cells assessed as caspase 8 activation at 2 ug/mL incubated for 18 hrs by Western blotting method", "assay_type": "functional, cell-based", "method_in_brief": "as §1"}, "A-375 [7]": {"test_system": "A-375", "test": "Reduction in Trx expression in human A375 cells at 2 ug/mL incubated for 6 hrs followed by irradiation with 8 Gy X-ray at 37 degC for 12 hrs by Western blotting method", "assay_type": "functional, cell-based"}, "A-375 [8]": {"test_system": "A-375", "test": "Reduction in Bid expression in human A375 cells at 4 ug/mL incubated for 6 hrs followed by irradiation with 8 Gy X-ray at 37 degC for 12 hrs by Western blotting method", "assay_type": "functional, cell-based", "method_in_brief": "(§3)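 A375 cells given […] for 6 h, then 0 or 8 Gy X-ray at 1.5 Gy/min and 12 h further culture. Lysis in ice-cold RIPA, pH 7.4, with protease and phosphatase inhibitors; protein by BCA. […] protein per lane on SDS-PAGE, transferred to nitrocellulose. Blocked in 5% milk/TBST. Primary 1:1000, 10 h, 4 °C; HRP secondary 1:2000, 1.5 h.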"}, "A-375 [9]": {"test_system": "A-375", "test": "Induction of cell cycle arrest in human A375 cells assessed as accumulation at S phase at 4 ug/mL incubated for 6 hrs followed by irradiation with 8 Gy X-ray at 37 degC for 12 hrs by propidium iodide staining based flow cytometry (reference value: 7.9%)", "assay_type": "functional", "method_in_brief": "as §2"}, "A-375 [10]": {"test_system": "A-375", "test": "Induction of apoptosis in human A375 cells assessed as caspase 3 activation at 2 ug/mL incubated for 18 hrs by fluorometric assay", "assay_type": "functional, cell-based", "method_in_brief": "(§4)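 Cells seeded at 1 × 10⁶ per 10 cm dish and treated with 2 µg/ml alone or with 8 Gy X-ray for 18 h total. RIPA lysates clarified by spinning at 12,000 rpm for 5 min; 80 µg protein given Ac-DEVD-AMC (caspase-3), Ac-IETD-AMC (caspase-8) or Ac-LEHD-AMC (caspase-9). Incubated 2 h at 37 °C in the dark; fluorescence at 380/440 nm.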"}, "[11]": {"molecular_target": "MAP kinase p38 (Homo sapiens) (UniProt O15264+Q15759+Q16539+P53778)", "test": "Induction of p38 phosphorylation in human A375 cells at 4 ug/mL incubated for 18 hrs by Western blotting method", "assay_type": "cell-based", "details": "A-375", "method_in_brief": "as §3"}, "A-375 [12]": {"test_system": "A-375", "test": "Induction of apoptosis in human A375 cells assessed as PARP cleavage at 2 ug/mL incubated for 6 hrs followed by irradiation with 8 Gy X-ray at 37 degC for 12 hrs by Western blotting method", "assay_type": "functional, cell-based", "method_in_brief": "as §1"}, "[13]": {"molecular_target": "Thioredoxin reductase (Homo sapiens) (UniProt Q16881+Q9NNW7+Q86VQ6)", "test": "Inhibition of TrxR antioxidant enzyme activity in human A375 cells at 2 ug/mL incubated for 6 hrs followed by irradiation with 8 Gy X-ray at 37 degC for 12 hrs by insulin reduction assay", "assay_type": "cell-based", "details": "A-375"}, "A-375 [14]": {"test_system": "A-375", "test": "Induction of cell cycle arrest in human A375 cells assessed as accumulation at G2/M phase at 4 ug/mL incubated for 6 hrs followed by irradiation with 8 Gy X-ray at 37 degC for 12 hrs by propidium iodide staining based flow cytometry (reference value: 47.2%)", "assay_type": "functional", "method_in_brief": "as §2"}, "A-375 [15]": {"test_system": "A-375", "test": "Increase in Bid cleavage in human A375 cells at 4 ug/mL incubated for 18 hrs by Western blotting method", "assay_type": "functional, cell-based", "method_in_brief": "(§5)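 A375 cells pretreated 6 h with compound at 4 µg/ml, given 0 or 8 Gy X-ray, then incubated 12 h more. Lysed in RIPA buffer, pH 7.4, with protease and phosphatase inhibitors; 50 µg protein run on SDS-PAGE and blotted to nitrocellulose. Blocked in 5% milk; primary antibodies 1:1000, 10 h at 4 °C; HRP secondary 1:2000.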"}, "A-375 [16]": {"test_system": "A-375", "test": "Cytotoxicity against human A375 cells after 18 hrs by MTT assay", "assay_type": "functional, cell-based", "details": "A-375, 18 h", "method_in_brief": "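A375 cells (DMEM, 10% FBS, 37 °C, 5% CO2) seeded at 4 × 10⁴ cells/well and grown to 70–80% confluence. Treated with 0, 1, 2, 4, 8, 16 or 32 µg/ml for 6 h, then given 0 or 8 Gy X-ray (linear accelerator, 1.5 Gy/min), then 12 h more at 37 °C. MTT 4 h, formazan dissolved in DMSO, read at 570 nm; % of control; three repeats.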"}, "A-375 [17]": {"test_system": "A-375", "test": "Induction of apoptosis in human A375 cells assessed as caspase 8 activation at 2 ug/mL incubated for 18 hrs by fluorometric assay", "assay_type": "functional, cell-based", "method_in_brief": "as §4"}, "A-375 [18]": {"test_system": "A-375", "test": "Induction of cell cycle arrest in human A375 cells assessed as accumulation at S phase at 4 ug/mL incubated for 18 hrs by propidium iodide staining based flow cytometry (reference value: 37.2%)", "assay_type": "functional", "method_in_brief": "as §2"}, "[19]": {"molecular_target": "c-Jun N-terminal kinase, JNK (Homo sapiens) (UniProt P45983+P53779+P45984)", "test": "Induction of JNK phosphorylation in human A375 cells at 4 ug/mL incubated for 6 hrs followed by irradiation with 8 Gy X-ray at 37 degC for 12 hrs by Western blotting method", "assay_type": "cell-based", "details": "A-375", "method_in_brief": "as §5"}, "A-375 [20]": {"test_system": "A-375", "test": "Induction of cell shrinkage in human A375 cells incubated for 6 hrs followed by irradiation with 8 Gy X-ray at 37 degC for 12 hrs by microscopy", "assay_type": "functional, cell-based", "method_in_brief": "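A375 cells in DMEM with 10% FBS, 37 °C, 5% CO2. Pretreated with agent 6 h, then 0 or 8 Gy X-ray from a linear accelerator at 1.5 Gy/min, room temperature. Incubated a further 12 h; morphology imaged.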"}}, "note": "Active and inactive are the calls of the source. The calls are words filed in the database; no cut-off is given here."}
{"smiles": "COc1cc(-c2nc3cc(-c4ccc5n[se]nc5c4)ccc3[nH]2)cc(OC)c1OC", "values": [{"measurement": "Activity", "setting": "Homo sapiens", "value": "Active"}, {"measurement": "Activity", "setting": "A-375 [1]", "value": "Active"}, {"measurement": "Activity", "setting": "A-375 [2]", "value": 44.4, "unit": "%"}, {"measurement": "Activity", "setting": "A-375 [3]", "value": "Active"}, {"measurement": "Activity", "setting": "A-375 [4]", "value": "Active"}, {"measurement": "Activity", "setting": "A-375 [5]", "value": "Active"}, {"measurement": "Activity", "setting": "A-375 [6]", "value": "Active"}, {"measurement": "Activity", "setting": "A-375 [7]", "value": "Active"}, {"measurement": "Activity", "setting": "A-375 [8]", "value": "Active"}, {"measurement": "Activity", "setting": "A-375 [9]", "value": 30.6, "unit": "%"}, {"measurement": "Activity", "setting": "A-375 [10]", "value": "Active"}, {"measurement": "Activity", "setting": "[11]", "value": "Active"}, {"measurement": "Activity", "setting": "A-375 [12]", "value": "Active"}, {"measurement": "inhibition", "setting": "[13]", "value": "Active"}, {"measurement": "Activity", "setting": "A-375 [14]", "value": 22.1, "unit": "%"}, {"measurement": "Activity", "setting": "A-375 [15]", "value": "Active"}, {"measurement": "IC50", "setting": "A-375 [16]", "value": 12.4, "unit": "µg/mL"}, {"measurement": "Activity", "setting": "A-375 [17]", "value": "Active"}, {"measurement": "Activity", "setting": "A-375 [18]", "value": 34, "unit": "%"}, {"measurement": "Activity", "setting": "[19]", "value": "Active"}, {"measurement": "Activity", "setting": "A-375 [20]", "value": "Active"}]}
